Results from ChEMBL document CHEMBL1130391, “Novel agonists of 5HT2C receptors. Synthesis and biological evaluation of substituted 2-(indol-1-yl)-1-methylethylamines and 2-(indeno[1,2-b]pyrrol-1-yl)-1-methylethylamines. Improved therapeutics for obsessive compulsive disorder” (J Med Chem, 1997).
The source made the active and inactive calls. The rule behind the calls is not given here.

Tests used:
[1] = biological target: T1, 5-hydroxytryptamine receptor 2C (Rattus norvegicus, UniProt P08909); test: Efficacy (pEC50) was evaluated for 5-HT2C receptor-mediated stimulation of IP3 formation in vitro in choroid plexus of the rat; type: functional, tissue-based
T1 sequence (P08909 whole entry): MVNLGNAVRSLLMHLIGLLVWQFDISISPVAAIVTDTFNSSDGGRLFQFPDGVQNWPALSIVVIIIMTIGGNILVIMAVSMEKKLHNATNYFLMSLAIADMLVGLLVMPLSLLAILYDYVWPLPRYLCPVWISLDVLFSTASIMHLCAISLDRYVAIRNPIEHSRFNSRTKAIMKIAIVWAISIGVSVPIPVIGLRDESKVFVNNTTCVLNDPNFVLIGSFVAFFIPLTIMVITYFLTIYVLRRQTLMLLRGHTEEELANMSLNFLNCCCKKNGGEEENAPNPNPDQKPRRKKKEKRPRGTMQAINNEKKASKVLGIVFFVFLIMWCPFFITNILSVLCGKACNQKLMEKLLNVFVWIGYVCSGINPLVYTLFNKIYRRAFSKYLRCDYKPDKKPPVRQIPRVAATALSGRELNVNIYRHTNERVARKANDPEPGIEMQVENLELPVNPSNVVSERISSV
How it was run: (§1)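 Rat choroid plexus preloaded with [³H]myoinositol for 1 h at 37 °C in oxygenated Krebs. LiCl 10 mM and pargyline 10 µM added, then compound 10 min later. Six concentrations, top 0.1 mM, incubated 0.5 h at 37 °C. Stopped with HClO₄/EDTA, then IP₃ isolated. Three measures per point. Intrinsic activity is the maximum relative to 10 µM 5HT.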

Rattus norvegicus [2] = test: Compound was tested in schedule induced polydipsia in rats expressed as %maximum suppression at minimum effective dose of 3 mg/kg intraperitoneally; type: functional; settings: route intraperitoneal
[3] = biological target: T2, 5-hydroxytryptamine receptor 2C (Rattus norvegicus) (UniProt P08909); test: Induction of penile erection in rats after subcutaneous administration, indicative of 5-HT 2c receptor activation; type: functional, organism-based
T2 sequence (whole entry): T1 sequence (P08909 whole entry)
How it was run: (§2)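 Male erection counts in RORO rats, 8 per dose, over 45 min. Drug is given in 0.3% Tween-80 in saline, sc at 5 mL/kg or orally at 10 mL/kg. Vehicle controls are included, and doses are expressed as salt weight. ED₅₀ by probit analysis, or the approximate dose at which half the rats respond.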

[4] = biological target: T2, 5-hydroxytryptamine receptor 2C (Rattus norvegicus); test: Intrinsic 5-HT 2c receptor activity as induced IP3 turnover in vitro in rat choroid plexus; type: functional, tissue-based; how it was run: as §1
[5] = biological target: 5-hydroxytryptamine receptor 2A (Homo sapiens, UniProt P28223); test: Binding affinity against human 5-hydroxytryptamine 2A receptor using displacement of [3H]5-HT
[6] = biological target: T2, 5-hydroxytryptamine receptor 2C (Rattus norvegicus); test: Induction of penile erection in rats following p.o. administration, indicative of 5-HT 2c receptor activation; type: functional, organism-based; how it was run: as §2
[7] = biological target: T3, 5-hydroxytryptamine receptor 2C (Homo sapiens, UniProt P28335); test: Binding affinity against human 5-hydroxytryptamine 2C receptor using displacement of [3H]DOB
T3 sequence (P28335 whole entry): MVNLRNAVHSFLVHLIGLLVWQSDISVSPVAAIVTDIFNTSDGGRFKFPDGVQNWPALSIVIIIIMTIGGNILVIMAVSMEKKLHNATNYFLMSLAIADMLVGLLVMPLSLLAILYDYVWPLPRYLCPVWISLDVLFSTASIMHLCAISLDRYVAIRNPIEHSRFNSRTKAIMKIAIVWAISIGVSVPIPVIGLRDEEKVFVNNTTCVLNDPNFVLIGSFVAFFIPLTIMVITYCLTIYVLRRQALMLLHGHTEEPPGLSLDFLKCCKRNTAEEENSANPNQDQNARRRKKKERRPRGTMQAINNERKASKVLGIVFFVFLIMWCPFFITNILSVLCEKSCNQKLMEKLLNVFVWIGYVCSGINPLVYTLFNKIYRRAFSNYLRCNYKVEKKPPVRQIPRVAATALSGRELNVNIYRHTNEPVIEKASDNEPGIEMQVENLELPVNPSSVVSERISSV

[8] = biological target: T2, 5-hydroxytryptamine receptor 2C (Rattus norvegicus); test: Efficacy (pEC50) was evaluated for 5-HT2C receptor-mediated stimulation of IP3 formation in vitro in choroid plexus of the rat; inactive; type: functional, tissue-based; how it was run: as §1
[9] = biological target: T2, 5-hydroxytryptamine receptor 2C (Rattus norvegicus); test: The compound was tested for induction of penile erection in rats after peroral administration; Inactive; type: functional, organism-based; how it was run: as §2
Rattus norvegicus [10] = test: Compound was tested in schedule induced polydipsia in rats expressed as %maximum suppression at minimum effective dose of 10 mg/kg intraperitoneally; type: functional; settings: route intraperitoneal
Rattus norvegicus [11] = test: Compound was tested in schedule induced polydipsia in rats expressed as %maximum suppression at minimum effective dose of 30 mg/kg intraperitoneally; type: functional; settings: route intraperitoneal
Rattus norvegicus [12] = test: Compound was tested in schedule induced polydipsia in rats expressed as %maximum suppression at minimum effective dose of 1 mg/kg intraperitoneally; type: functional; settings: route intraperitoneal

Chain of 5-hydroxytryptamine receptor 2A (P28223 whole entry): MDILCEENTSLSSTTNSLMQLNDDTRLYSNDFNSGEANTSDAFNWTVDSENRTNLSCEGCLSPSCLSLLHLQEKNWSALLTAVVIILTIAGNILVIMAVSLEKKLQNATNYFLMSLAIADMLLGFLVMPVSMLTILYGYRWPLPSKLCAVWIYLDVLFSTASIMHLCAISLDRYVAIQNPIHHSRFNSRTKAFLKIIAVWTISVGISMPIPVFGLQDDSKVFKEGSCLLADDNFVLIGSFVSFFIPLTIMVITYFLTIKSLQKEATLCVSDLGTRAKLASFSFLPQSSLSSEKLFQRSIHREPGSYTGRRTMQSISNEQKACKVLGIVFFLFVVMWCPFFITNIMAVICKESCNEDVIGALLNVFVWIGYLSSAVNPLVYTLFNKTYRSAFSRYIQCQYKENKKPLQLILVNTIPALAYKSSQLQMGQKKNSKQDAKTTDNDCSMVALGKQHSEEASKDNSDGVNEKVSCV

C[C@H](N)Cn1ccc2c(Cl)c(F)ccc21
EC50 [1]: 0.316 µM
Max suppression (Rattus norvegicus [2]): -97%
ED50 [3]: 2.7 mg/kg
Efficacy [4]: 1
Ki [5]: 0.0398 µM
ED50 [6]: > 30 mg/kg
Ki [7]: 0.00126 µM

COc1cccc2c1Cc1ccn(CC(C)N)c1-2 (stereo not given)
Log EC50 [8]: inactive
ED50 [3]: > 10 mg/kg
Ki [5]: 3.16 µM
Ki [7]: 0.1 µM

COc1cccc2c1-c1c(ccn1CC(C)N)C2 (stereo not given)
EC50 [1]: 6.31 µM
ED50 [3]: > 10 mg/kg
Efficacy [4]: 0.7
Ki [5]: 0.398 µM
Ki [7]: 0.0126 µM

CC(N)Cn1ccc2c1-c1cc(Cl)ccc1C2 (stereo not given)
EC50 [1]: 2.51 µM
ED50 [3]: 2.7 mg/kg
Efficacy [4]: 0.8
Ki [5]: 0.2 µM
ED50 [6]: > 30 mg/kg
Ki [7]: 0.00398 µM

CC(N)Cn1ccc2c1-c1cc(F)ccc1C2(C)C (stereo not given)
EC50 [1]: 0.2 µM
ED50 [3]: 2.7 mg/kg
Efficacy [4]: 1
Ki [5]: 0.0316 µM
ED50 [6]: > 30 mg/kg
Ki [7]: 0.00501 µM

CC(N)Cn1ccc2c1-c1cc(Br)ccc1C2 (stereo not given)
EC50 [1]: 2.51 µM
ED50 [3]: > 10 mg/kg
Efficacy [4]: 1
Ki [5]: 0.1 µM
Ki [7]: 0.00398 µM

Cc1cccc2c1ccn2CC(C)N (stereo not given)
EC50 [1]: 2.51 µM
ED50 [3]: 3.2 mg/kg
Efficacy [4]: 0.6
Ki [5]: 0.1 µM
ED50 [6]: > 30 mg/kg
Ki [7]: 0.00631 µM

C[C@@H](N)Cn1ccc2c(Cl)c(F)ccc21
EC50 [1]: 0.794 µM
ED50 [9]: inactive
ED50 [3]: 3.3 mg/kg
Efficacy [4]: 0.9
Ki [5]: 0.01 µM
Ki [7]: 0.00126 µM

COc1ccc2c(ccn2CC(C)N)c1 (stereo not given)
EC50 [1]: 10 µM
ED50 [3]: > 10 mg/kg
Efficacy [4]: 0.3
Ki [7]: 0.794 µM

CC(N)Cn1ccc2ccc(F)cc21 (stereo not given)
EC50 [1]: 0.631 µM
ED50 [3]: 0.3 mg/kg
Efficacy [4]: 1
Ki [5]: 0.251 µM
ED50 [6]: > 30 mg/kg
Ki [7]: 0.00398 µM

CC(N)Cn1ccc2cc(F)ccc21 (stereo not given)
EC50 [1]: 1.58 µM
Max suppression (Rattus norvegicus [2]): -97%
ED50 [3]: 1 mg/kg
Efficacy [4]: 1
Ki [5]: 0.158 µM
ED50 [6]: 2.7 mg/kg
Ki [7]: 0.00631 µM

C[C@H](N)Cn1ccc2cc(F)c(Cl)cc21
Max suppression (Rattus norvegicus [10]): -90%
EC50 [1]: 0.2 µM
ED50 [3]: 0.5 mg/kg
Efficacy [4]: 1
Ki [5]: 0.0316 µM
ED50 [6]: 5.5 mg/kg
Ki [7]: 0.00126 µM

CNCCC(Oc1ccc(C(F)(F)F)cc1)c1ccccc1 (stereo not given) [FLUOXETINE]
Max suppression (Rattus norvegicus [11]): -11%

CC(N)Cn1ccc2cc(Br)ccc21 (stereo not given)
EC50 [1]: 2 µM
ED50 [3]: 4 mg/kg
Efficacy [4]: 0.8
Ki [5]: 0.158 µM
ED50 [6]: > 30 mg/kg
Ki [7]: 0.00398 µM

C[C@@H](N)Cn1ccc2cc(F)c(Cl)cc21
EC50 [1]: 3.16 µM
ED50 [3]: 2.1 mg/kg
Efficacy [4]: 1
Ki [5]: 0.0794 µM
ED50 [6]: > 30 mg/kg
Ki [7]: 0.01 µM

COc1cccc2c1ccn2CC(C)N (stereo not given)
EC50 [1]: 12.6 µM
ED50 [3]: > 10 mg/kg
Efficacy [4]: 0.3
Ki [7]: 0.126 µM

COc1ccc2c(c1)-c1c(ccn1CC(C)N)C2 (stereo not given)
Max suppression (Rattus norvegicus [10]): -79%
EC50 [1]: 0.398 µM
ED50 [3]: 0.6 mg/kg
Efficacy [4]: 1
Ki [5]: 0.126 µM
ED50 [6]: 11 mg/kg
Ki [7]: 0.001 µM

Cc1ccc2c(c1)-c1c(ccn1CC(C)N)C2 (stereo not given)
EC50 [1]: 0.501 µM
ED50 [3]: > 10 mg/kg
Efficacy [4]: 1
Ki [5]: 0.0631 µM
Ki [7]: 0.00794 µM

COc1ccc2c(c1)-c1c(ccn1CC(C)N)C2(C)C (stereo not given)
EC50 [1]: 0.1 µM
ED50 [3]: 0.5 mg/kg
Max suppression (Rattus norvegicus [12]): -75%
Efficacy [4]: 1
Ki [5]: 0.01 µM
ED50 [6]: 10 mg/kg
Ki [7]: 0.000398 µM

Cc1ccc2c(ccn2CC(C)N)c1 (stereo not given)
EC50 [1]: 2.51 µM
ED50 [3]: > 10 mg/kg
Efficacy [4]: 0.9
Ki [5]: 0.794 µM
Ki [7]: 0.0631 µM

C[C@H](N)Cn1ccc2cc(F)c(F)cc21
EC50 [1]: 0.2 µM
Max suppression (Rattus norvegicus [2]): -73%
ED50 [3]: 0.3 mg/kg
Efficacy [4]: 1
Ki [5]: 0.1 µM
ED50 [6]: 10 mg/kg
Ki [7]: 0.001 µM

COc1ccc2c(c1)Cc1ccn(CC(C)N)c1-2 (stereo not given)
EC50 [1]: 2 µM
ED50 [3]: > 10 mg/kg
Efficacy [4]: 1
Ki [5]: 0.398 µM
Ki [7]: 0.0126 µM

C[C@@H](N)Cn1ccc2cc(F)c(F)cc21
EC50 [1]: 0.126 µM
ED50 [3]: 2.7 mg/kg
Efficacy [4]: 1
Ki [5]: 0.1 µM
ED50 [6]: 30 mg/kg
Ki [7]: 0.00398 µM

CC(N)Cn1ccc2cc(Cl)c(F)cc21 (stereo not given)
EC50 [1]: 0.398 µM
Max suppression (Rattus norvegicus [2]): -88%
ED50 [3]: 1 mg/kg
Efficacy [4]: 1
Ki [5]: 0.0398 µM
ED50 [6]: 15 mg/kg
Ki [7]: 0.002 µM

Cc1ccc2ccn(CC(C)N)c2c1 (stereo not given)
EC50 [1]: 7.94 µM
ED50 [3]: 3.3 mg/kg
Efficacy [4]: 0.9
Ki [5]: 0.794 µM
ED50 [6]: > 30 mg/kg
Ki [7]: 0.0158 µM

Cc1ccc2c(c1)-c1c(ccn1CC(C)N)C2(C)C (stereo not given)
Max suppression (Rattus norvegicus [10]): -76%
EC50 [1]: 0.2 µM
ED50 [3]: 0.9 mg/kg
Efficacy [4]: 1
Ki [5]: 0.1 µM
ED50 [6]: 10 mg/kg
Ki [7]: 0.00316 µM

CC(N)Cn1ccc2cc(Cl)ccc21 (stereo not given)
EC50 [1]: 2 µM
ED50 [3]: 2.3 mg/kg
Efficacy [4]: 0.9
Ki [5]: 0.2 µM
ED50 [6]: > 30 mg/kg
Ki [7]: 0.00794 µM

CC(N)Cc1c[nH]c2ccc(F)cc12 (stereo not given)
EC50 [1]: 0.158 µM
ED50 [3]: 0.8 mg/kg
Max suppression (Rattus norvegicus [12]): -96%
Efficacy [4]: 0.9
Ki [5]: 0.0631 µM
ED50 [6]: 9.9 mg/kg
Ki [7]: 0.01 µM

CC(N)Cn1ccc2c(F)cccc21 (stereo not given)
EC50 [1]: 1.26 µM
ED50 [3]: > 10 mg/kg
Efficacy [4]: 0.7
Ki [5]: 0.158 µM
Ki [7]: 0.00794 µM

COc1ccc2c(c1)-c1c(ccn1C[C@@H](C)N)C2
EC50 [1]: 7.94 µM
ED50 [3]: 2 mg/kg
Efficacy [4]: 0.8
Ki [5]: 0.126 µM
ED50 [6]: > 30 mg/kg
Ki [7]: 0.00398 µM

COc1ccc2c(c1)-c1c(ccn1C[C@H](C)N)C2
EC50 [1]: 0.251 µM
ED50 [3]: 1.2 mg/kg
Max suppression (Rattus norvegicus [12]): -97%
Efficacy [4]: 1
Ki [5]: 0.126 µM
ED50 [6]: 10 mg/kg
Ki [7]: 0.001 µM

CC(N)Cn1ccc2c1-c1cc(F)ccc1C2 (stereo not given)
EC50 [1]: 0.631 µM
ED50 [3]: 1.5 mg/kg
Efficacy [4]: 1
Ki [5]: 0.2 µM
ED50 [6]: > 30 mg/kg
Ki [7]: 0.00316 µM
